ChEMBL document CHEMBL3872250, “Structure-activity and in vivo evaluation of a novel lipoprotein lipase (LPL) activator” (Bioorg Med Chem Lett, 2017)
One block for each molecule: values may come before it. Active and inactive are the calls of the source. The rule behind the calls is not given here.

Columns and labels:
[1] = biological target: T1, Lipoprotein lipase (Bos taurus) (UniProt P11151); experiment: Inhibition of bovine recombinant lipoprotein lipase at 100 uM using p-Nitrophenyl butyrate as substrate by HTS assay
T1 sequence (whole entry): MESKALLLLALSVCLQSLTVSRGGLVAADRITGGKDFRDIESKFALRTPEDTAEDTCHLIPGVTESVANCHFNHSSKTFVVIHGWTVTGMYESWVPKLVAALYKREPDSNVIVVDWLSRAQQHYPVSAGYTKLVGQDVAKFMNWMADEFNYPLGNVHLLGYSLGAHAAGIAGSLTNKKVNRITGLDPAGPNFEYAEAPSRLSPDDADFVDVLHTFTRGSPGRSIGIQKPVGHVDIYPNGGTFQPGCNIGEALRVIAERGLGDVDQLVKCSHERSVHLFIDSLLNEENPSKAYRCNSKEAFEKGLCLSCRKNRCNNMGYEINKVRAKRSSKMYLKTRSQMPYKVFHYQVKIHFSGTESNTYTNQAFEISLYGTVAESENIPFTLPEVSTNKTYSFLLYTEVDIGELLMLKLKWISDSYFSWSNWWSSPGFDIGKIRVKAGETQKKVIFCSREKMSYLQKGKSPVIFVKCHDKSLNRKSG
How it was run: (§1)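 Recombinant LPL screened at 100 µM in a 384-well format with p-nitrophenyl butyrate as substrate. […] release was read as absorbance at 405 nm, and activity was expressed as fold change in absorbance.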

[2] = biological target: T1, Lipoprotein lipase (Bos taurus); experiment: Activation of bovine recombinant lipoprotein lipase at 100 uM using p-Nitrophenyl butyrate as substrate by HTS assay; how it was run: as §1
[3] = test system: Rattus norvegicus; experiment: In vivo activation of lipoprotein lipase in STZ-induced diabetes rat model relative to control; type: functional
[4] = test system: Mus musculus; experiment: In vivo activation of lipoprotein lipase in high fat diet fed C57BL/6 mouse assessed as reduction in total body fat content at 1 to 10 mg/kg, ip administered daily on last week of 4 months study until end; type: functional, organism-based
How it was run: (§2)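 Mice fed a high-fat diet (60% kcal from fat) for four months, with daily i.p. dosing at 10 mg/kg during the final week. A dose-response at 1, 5 and 10 mg/kg was used to select the dose. Body weight, total body fat and lean mass were measured by EchoMRI before sacrifice. Mean ± S.D., n = 4.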

[5] = test system: Mus musculus; experiment: In vivo activation of lipoprotein lipase in high fat diet fed C57BL/6 mouse at 10 mg/kg, ip administered daily on last week of 4 months study until end by fluorescence assay; type: functional, organism-based
[6] = test system: Mus musculus; experiment: Reduction in serum cholesterol level in high fat diet fed C57BL/6 mouse at 10 mg/kg, ip administered daily on last week of 4 months study until end; type: functional, organism-based
How it was run: (§3)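 Serum triglycerides and cholesterol measured with commercial kits after sacrifice. Mice had four months of high-fat diet, with 10 mg/kg i.p. given in the last week. Mean ± SE, n = 3.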

[7] = test system: Mus musculus; experiment: In vivo activation of lipoprotein lipase in high fat diet fed C57BL/6 mouse assessed as reduction in body weight at 1 to 10 mg/kg, ip administered daily on last week of 4 months study until end; type: functional, organism-based; how it was run: as §2
[8] = test system: Mus musculus; experiment: Reduction in lipid accumulation in high fat diet fed C57BL/6 mouse liver at 10 mg/kg, ip administered daily on last week of 4 months study until end by hematoxylin and eosin staining based assay; type: functional, organism-based
How it was run: (§4)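 After four months of high-fat diet with 10 mg/kg i.p. dosing over the final week, livers were examined by gross morphology and size. Sections were stained with hematoxylin and eosin and viewed at 20X to assess lipid accumulation.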

[9] = test system: Mus musculus; experiment: Reduction in serum triglycerides level in high fat diet fed C57BL/6 mouse at 10 mg/kg, ip administered daily on last week of 4 months study until end; type: functional, organism-based; how it was run: as §3
[10] = test system: Mus musculus; experiment: Hepatoprotective activity against high fat diet fed C57BL/6 mouse liver assessed as increase in SIRT1 level at 10 mg/kg, ip administered daily on last week of 4 months study until end; type: functional, organism-based
How it was run: (§5)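 Mice on a high-fat diet for four months were dosed at 10 mg/kg for seven days. Hepatic protein levels of SIRT1 or LC3 were then measured. n = 5 mice; significance at P<0.05.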

[11] = test system: Mus musculus; experiment: Hepatoprotective activity against high fat diet fed C57BL/6 mouse liver assessed as increase in LC3 level at 10 mg/kg, ip administered daily on last week of 4 months study until end; type: functional, organism-based; how it was run: as §5
[12] = biological target: T1, Lipoprotein lipase (Bos taurus); experiment: Activation of bovine recombinant lipoprotein lipase at 100 uM using p-Nitrophenyl butyrate as substrate by HTS assay relative to NO-1886; how it was run: as §1
[13] = test system: Mus musculus; experiment: Toxicity in high fat diet fed C57BL/6 mouse liver assessed as morphological changes at 10 mg/kg, ip administered daily on last week of 4 months study until end by hematoxylin and eosin staining based assay; type: organism-based; conditions: in vivo, 2922 h; how it was run: as §4
[14] = substrate: CC1(C)CC1(C(=O)NCCCn1ccnc1)c1ccc(F)cc1; experiment: Binding affinity to bovine recombinant lipoprotein lipase assessed as Km for substrate using p-Nitrophenyl butyrate as substrate by Lineweaver-Burk plot analysis (reference value: 8.15 mM); conditions: Bos taurus

- inhibition [1]: Active
Molecule: O=C(Cc1ccc(S)cc1)NCCCn1ccnc1

- Activity [2]: Active
Molecule: O=C(Cc1ccccc1)NCCCn1ccnc1

- inhibition [1]: Active
Molecule: CC1(C)CC1(C(=O)NCCNc1cccnc1)c1ccc(F)cc1 (configuration not stated)

- inhibition [1]: Active
Molecule: O=C(Cc1ccc(O)cc1)NCCCn1ccnc1

- Activity [2]: Active
Molecule: O=C(Cc1ccc(F)cc1)NCCCn1ccnc1

- Activity [2]: Active
Molecule: O=C(Cc1ccc(Cl)cc1)NCCCn1ccnc1

- Activity [2]: Active
- fold change (FC) [12]: 2
Molecule: CC1(C)CC1(C(=O)NCCCn1ccnc1)c1ccc(F)cc1 (configuration not stated)
- Activity [4]: Active
- Activity [5]: Active
- Activity [6]: Active
- Activity [7]: Active
- Activity [8]: Active
- Activity [9]: Active
- Activity [10]: Active
- Activity [11]: Active
- Activity [13]: Non-Toxic

Further lines, the molecule ahead of its results:

Molecule: CC1(C)CC1(C(=O)NCCCc1csc(N)n1)c1ccc(F)cc1 (configuration not stated)
- inhibition [1]: Active

Molecule: Cc1cccnc1CN1CCN(C(=O)C2(c3ccc(F)cc3)CC2(C)C)CC1 (configuration not stated)
- inhibition [1]: Active

Molecule: CC1(C)CC1(C(=O)NCCCCN1CCOCC1)c1ccc(F)cc1 (configuration not stated)
- Activity [2]: Active

Molecule: CCOP(=O)(Cc1ccc(C(=O)Nc2ccc(Br)cc2C#N)cc1)OCC [IBROLIPIM]
- Activity [3]: 59%

B1: Lipoprotein lipase (Bos taurus), P11151 (protein)
chain: T1 sequence (whole entry)
- Km [14]: 648 µM
